Consider 16 compounds from ChEMBL document CHEMBL4002631, “Synthesis, antimycobacterial and cytotoxic activity of α,β-unsaturated amides and 2,4-disubstituted oxazoline derivatives” (Bioorg Med Chem Lett, 2017).

Converted amounts (≈) assume the structure as drawn. Where only a bound is given, the exact number is not on record here.

The assay has as its system Mycobacterium tuberculosis. The assay can be described thus: Antimycobacterial activity against isoniazid/rifampicin/ethambutol-resistant Mycobacterium tuberculosis clinical isolate after 4 days by Alamar blue assay. It counts as functional. As to conditions: 96 h. A digest of the protocol:
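Microplate Alamar blue assay against M. tuberculosis H37Rv (sensitive to isoniazid, rifampicin and ethambutol) and a clinical isolate resistant to all three drugs. Compounds were tested at 256, 128, 64, 32, 16, 8, 4, 2 and 1 µg/mL. Isoniazid, rifampicin, ethambutol and ofloxacin controls were run under the same conditions. MIC is given in µg/mL and converted to µM.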
For orientation: The colour change of resazurin is a common sign of viable cells or microbes.
In general, MIC refers to the lowest concentration found to suppress growth. A lower MIC goes with inhibition by little substance. `C(=C\c1ccccc1)/C1=N[C@@H](Cc2ccccc2)CO1` returned a minimal inhibitory concentration (MIC) of 30.4 µM (≈ 8.01 µg/mL).
For `C(=C\c1cccs1)/C1=N[C@@H](Cc2ccccc2)CO1` the value was 7.4 µM (≈ 1.99 µg/mL); for `O=C(/C=C/c1ccc(OCc2ccccc2)cc1)N[C@H](CO)Cc1ccccc1`, 41.2 µM (≈ 16 µg/mL).
Compound `COc1ccc(/C=C/C2=N[C@@H](Cc3ccccc3)CO2)cc1` returned an MIC of 6.8 µM (≈ 1.99 µg/mL). Against the preceding compound, the MIC is about 6.1-fold lower.
For `COc1ccc(/C=C/C(=O)N[C@H](CO)Cc2ccccc2)cc1` the value was 51.3 µM (≈ 16 µg/mL); for `O=C(/C=C/c1cccs1)N[C@H](CO)Cc1ccccc1`, 55.6 µM (≈ 16 µg/mL); for `O=C(/C=C/c1ccccc1)N[C@H](CO)Cc1ccccc1`, 56.8 µM (≈ 16 µg/mL).
For `Fc1ccc(/C=C/C2=N[C@@H](Cc3ccccc3)CO2)cc1` the value was 56.9 µM (≈ 16 µg/mL).
For `Clc1ccc(/C=C/C2=N[C@@H](Cc3ccccc3)CO2)cc1` the value was 26.9 µM (≈ 8.01 µg/mL).
In the case of `C(=C\c1ccc(OCc2ccccc2)cc1)/C1=N[C@@H](Cc2ccccc2)CO1`, the MIC is 21.6 µM (≈ 7.98 µg/mL).
The compound `O=C(/C=C/c1ccc(Cl)cc1)N[C@H](CO)Cc1ccccc1` showed an MIC of 50.6 µM (≈ 16 µg/mL).
With `O=C(/C=C/c1ccc(F)cc1)N[C@H](CO)Cc1ccccc1` the figure was 53.4 µM (≈ 16 µg/mL).
For `CC[C@@H](CO)NCCN[C@@H](CC)CO` [ETHAMBUTOL] the value was above 1250 µM; for `NNC(=O)c1ccncc1` [ISONIAZID], 58.3 µM (≈ 8 µg/mL).
For `CC1COc2c(N3CCN(C)CC3)c(F)cc3c(=O)c(C(=O)O)cn1c23` (stereo unspecified) [OFLOXACIN] the value was 5.5 µM (≈ 1.99 µg/mL); for `CO[C@H]1/C=C/O[C@@]2(C)Oc3c(C)c(O)c4c(O)c(c(/C=N/N5CCN(C)CC5)c(O)c4c3C2=O)NC(=O)/C(C)=C\C=C\[C@H](C)[C@H](O)[C@@H](C)[C@@H](O)[C@@H](C)[C@H](OC(C)=O)[C@@H]1C` [RIFAMPIN], 19.4 µM (≈ 16 µg/mL).
